Here are results for two compounds from ChEMBL document CHEMBL3734652, “Pyrrolo[3,4-c]pyridine-1,3(2H)-diones: A Novel Antimycobacterial Class Targeting Mycobacterial Respiration” (J Med Chem, 2015).

The test system of data set [1] is Plasma. Put plainly: Drug metabolism in C57/BL6 mouse plasma assessed as formation of 7-Amino-2-benzyl-4-methyl-1,3-dioxo-2,3-dihydro-1H-pyrrolo-[3,4-c]pyridine-6-carboxamide by LC-MS analysis. The class given is ADME, cell-free.
The nature of data set [2]: Kinetic solubility in FaSSIF at pH 6.5 after 2 hours at 25 degC by shake flask method. The class given is physicochemical. As to conditions: read-out: Kinetic_solubility.
Data set [3] can be described thus: Metabolic stability in rat liver microsomes assessed as residual compound at 0.1 uM after 30 mins by LC-MS/MS method in presence or absence of NADPH. Format: ADME. As to conditions: read-out: Stability.
Data set [4] concerns Liver. Put plainly: Drug metabolism in BALB/c mouse liver microsomes assessed as formation of 7-Amino-2-benzyl-4-methyl-1,3-dioxo-2,3-dihydro-1H-pyrrolo-[3,4-c]pyridine-6-carboxylic Acid at 10 uM after 1 hr by LC-MS analysis. The class given is ADME.
Data set [5] in a line: Metabolic stability in mouse liver microsomes assessed as residual compound at 0.1 uM after 30 mins by LC-MS/MS method in presence or absence of NADPH. The conditions noted are these: read-out: Stability. The class given is ADME.
Data set [6] has as its system Plasma. Put plainly: Drug metabolism in C57/BL6 mouse plasma assessed as formation of 7-Amino-2-benzyl-4-methyl-1,3-dioxo-2,3-dihydro-1H-pyrrolo-[3,4-c]pyridine-6-carboxylic Acid by LC-MS analysis. The class given is ADME, cell-free.
Data set [7] has as its system Mycobacterium tuberculosis. Put plainly: Antimicrobial activity against Mycobacterium tuberculosis H37RvMA under GAST/Fe medium assessed as growth inhibition after 14 days by alamar blue assay. The class given is functional. The conditions noted are these: 336 h. The essentials:
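Broth microdilution in GAST/Fe medium against fully virulent Mtb H37RvMa or its derived strains (cytochrome bd oxidase deletion ΔcydKO; qcrB Ala317Thr point mutant). Plates were incubated 14 days, growth was read by Alamar Blue, and MIC90 was taken as the potency value.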

Data set [8] deals with Liver. Put plainly: Drug metabolism in BALB/c mouse liver microsomes assessed as formation of 7-Amino-2-benzyl-4-methyl-1,3-dioxo-2,3-dihydro-1H-pyrrolo-[3,4-c]pyridine-6-carboxamide at 10 uM after 1 hr by LC-MS analysis. Format: ADME.
Data set [9] in a line: Metabolic stability in human liver microsomes assessed as residual compound at 0.1 uM after 30 mins by LC-MS/MS method in presence or absence of NADPH. The class given is ADME. The conditions noted are these: read-out: Stability.
The next data set has as its system Vero. Put plainly: Cytotoxicity against African green monkey Vero cells assessed as cell viability by MTT assay. Format: cell-based. As to conditions: Chlorocebus sabaeus. Put shortly:
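VERO kidney epithelial cells from African green monkey were exposed to compounds at concentrations up to 100 μM, and IC₅₀ was reported.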

The test system of data set [10] is Liver. Put plainly: Drug metabolism in BALB/c mouse liver microsomes assessed as formation of 7-Amino-2-benzyl-N-cyano-4-methyl-1,3-dioxo-2,3-dihydro-1Hpyrrolo[3,4-c]pyridine-6-carboxamide at 10 uM after 1 hr by LC-MS analysis. The class given is ADME.
In data set [11] the test system is Plasma. Put plainly: Drug metabolism in C57/BL6 mouse plasma assessed as formation of 7-Amino-2-benzyl-N-cyano-4-methyl-1,3-dioxo-2,3-dihydro-1Hpyrrolo[3,4-c]pyridine-6-carboxamide by LC-MS analysis. The class given is ADME, cell-free.
A further data set relates to CHO. Put plainly: Cytotoxicity against CHO cells assessed as cell viability by MTT assay. The class given is cell-based. As to conditions: Cricetulus griseus.
Data set [12] deals with Liver. Put plainly: Drug level in BALB/c mouse liver microsomes treated with 7-Amino-2-benzyl-4-methyl-6-(3-methyl-1,2,4-oxadiazol-5-yl)-1H-pyrrolo[3,4-c]pyridine-1,3(2H)-dione at 10 uM after 1 hr by LC-MS analysis. Format: ADME.
Data set [13] relates to Liver. Put plainly: Drug level in BALB/c mouse liver microsomes treated with ethyl 7-Amino-2-benzyl-4-methyl-1,3-dioxo-2,3-dihydro-1Hpyrrolo[3,4-c]pyridine-6-carboxylate at 10 uM after 1 hr by LC-MS analysis in absence of NADPH. The class given is ADME.
The subject of data set [14] is Mycobacterium tuberculosis. Put plainly: Drug level in supernatant of Mycobacterium tuberculosis treated with Ethyl 7-Amino-2-benzyl-4-methyl-1,3-dioxo-2,3-dihydro-1Hpyrrolo[3,4-c]pyridine-6-carboxylate in absence of NADPH. Format: ADME, organism-based.
In data set [15] the test system is Plasma. Put plainly: Drug metabolism in C57/BL6 mouse plasma treated with 7-Amino-2-benzyl-4-methyl-6-(3-methyl-1,2,4-oxadiazol-5-yl)-1H-pyrrolo[3,4-c]pyridine-1,3(2H)-dione by LC-MS analysis. The class given is ADME, cell-free.
The subject of data set [16] is Plasma. Put plainly: Drug level in C57/BL6 mouse plasma treated with ethyl 7-Amino-2-benzyl-4-methyl-1,3-dioxo-2,3-dihydro-1Hpyrrolo[3,4-c]pyridine-6-carboxylate by LC-MS analysis in absence of NADPH. Format: ADME, cell-free.

Converted amounts (≈) assume the structure as drawn.

Regarding `Cc1noc(-c2nc(C)c3c(c2N)C(=O)N(Cc2ccccc2)C3=O)n1`, the Drug metabolism entry in the data set with Plasma [1], with Liver [4], with Plasma [6], in the data set with Liver [8], in the data set with Liver [10] and with Plasma [11] was “metabolite_detected” in each case. Moreover, in [2], the solubility kinetic at 2 h is less than 5 µM. Besides, the values for the remaining at 0.5 h, 0.1 µM in data set [3], in data set [5] and in [9] were 100%, 98% and 57%, respectively. The MIC90 in data set [7] turned out to be 0.625 µM (≈ 0.218 µg/mL). For the same compound, the IC50 in the data set with Vero was more than 100 µM.
For `Cc1nc(C(=O)O)c(N)c2c1C(=O)N(Cc1ccccc1)C2=O`, in the data set on CHO, the IC50 was more than 100 µM. Besides, the solubility kinetic at 2 h in [2] was 177 µM (≈ 55.1 µg/mL). In addition, the results for the remaining at 0.5 h, 0.1 µM in data set [3], in [5] and in data set [9] were 71%, 79% and 64%, respectively. The MIC90 in [7] was determined as 3.13 µM (≈ 0.974 µg/mL). The Drug metabolism result (in the data set on Liver [12]; with Liver [13]; in data set [14]; with Plasma [15]; in the data set on Plasma [16]) was “metabolite_detected” throughout.
